From ChEMBL document CHEMBL3526051 (Drug Metab Dispos, 2012)

Legend:
[1] = target: Histone deacetylase 4 (Homo sapiens, UniProt P56524); experiment: Inhibition of HDAC4 (unknown origin) expressed in HEK293 cells using [3H]acetylated human histone H4 peptide as substrate by scintillation counting
[2] = target: T1, Histone deacetylase 8 (Homo sapiens, UniProt Q9BY41); experiment: Inhibition of his-strep-tagged HDAC8 (unknown origin) expressed in SF9 cells using [3H]acetylated human histone H4 peptide as substrate by scintillation counting
T1 sequence (Q9BY41 whole entry): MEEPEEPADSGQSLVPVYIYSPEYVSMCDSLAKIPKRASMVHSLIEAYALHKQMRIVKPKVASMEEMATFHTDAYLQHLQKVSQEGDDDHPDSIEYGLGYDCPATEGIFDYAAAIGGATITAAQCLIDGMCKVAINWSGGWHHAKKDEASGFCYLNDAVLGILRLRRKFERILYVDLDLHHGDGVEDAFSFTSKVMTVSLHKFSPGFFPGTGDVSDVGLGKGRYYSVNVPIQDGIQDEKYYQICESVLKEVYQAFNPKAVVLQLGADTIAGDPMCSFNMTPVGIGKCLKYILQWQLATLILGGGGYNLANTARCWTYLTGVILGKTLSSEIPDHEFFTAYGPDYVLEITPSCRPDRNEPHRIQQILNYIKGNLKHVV

[3] = target: T2, Protein deacetylase HDAC6 (Homo sapiens, UniProt Q9UBN7); experiment: Inhibition of HDAC6 (unknown origin) expressed in HEK293 cells using [3H]acetylated human histone H4 peptide as substrate by scintillation counting
T2 sequence (Q9UBN7 whole entry): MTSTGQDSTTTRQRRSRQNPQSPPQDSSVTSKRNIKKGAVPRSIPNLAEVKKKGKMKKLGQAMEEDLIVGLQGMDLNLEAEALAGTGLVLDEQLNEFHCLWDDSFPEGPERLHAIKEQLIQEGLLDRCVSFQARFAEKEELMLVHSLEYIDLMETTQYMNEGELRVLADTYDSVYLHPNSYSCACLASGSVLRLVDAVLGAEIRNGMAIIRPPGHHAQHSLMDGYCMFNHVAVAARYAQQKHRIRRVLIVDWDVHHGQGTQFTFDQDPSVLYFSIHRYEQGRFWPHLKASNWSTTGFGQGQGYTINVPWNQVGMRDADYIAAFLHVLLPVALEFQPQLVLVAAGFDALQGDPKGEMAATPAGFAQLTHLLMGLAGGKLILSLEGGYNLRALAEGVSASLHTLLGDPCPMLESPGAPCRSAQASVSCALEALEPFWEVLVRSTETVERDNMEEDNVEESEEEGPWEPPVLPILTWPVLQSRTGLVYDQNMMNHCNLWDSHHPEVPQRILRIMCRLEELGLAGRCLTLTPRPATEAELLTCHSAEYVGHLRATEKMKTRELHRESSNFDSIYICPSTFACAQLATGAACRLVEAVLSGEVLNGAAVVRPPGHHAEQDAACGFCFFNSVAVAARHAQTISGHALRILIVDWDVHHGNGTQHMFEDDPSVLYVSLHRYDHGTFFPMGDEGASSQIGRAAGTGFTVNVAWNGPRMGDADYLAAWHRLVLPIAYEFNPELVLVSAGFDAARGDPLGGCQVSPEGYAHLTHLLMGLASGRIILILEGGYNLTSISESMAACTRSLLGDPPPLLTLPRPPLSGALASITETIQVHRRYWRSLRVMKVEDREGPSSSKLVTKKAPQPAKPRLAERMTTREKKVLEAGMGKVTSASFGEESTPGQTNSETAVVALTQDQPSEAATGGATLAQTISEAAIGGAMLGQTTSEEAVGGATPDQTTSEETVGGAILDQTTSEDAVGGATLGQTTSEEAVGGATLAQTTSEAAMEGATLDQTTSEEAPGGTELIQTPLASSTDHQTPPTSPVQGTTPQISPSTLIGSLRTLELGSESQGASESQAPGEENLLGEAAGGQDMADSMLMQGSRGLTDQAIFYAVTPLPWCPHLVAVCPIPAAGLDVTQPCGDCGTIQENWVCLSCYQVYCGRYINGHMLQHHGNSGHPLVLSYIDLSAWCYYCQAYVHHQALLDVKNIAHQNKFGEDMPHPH

[4] = target: Histone deacetylase 1 (Homo sapiens, UniProt Q13547); experiment: Inhibition of HDAC1 (unknown origin) expressed in HEK293 cells using [3H]acetylated human histone H4 peptide as substrate by scintillation counting; format: cell-based
[5] = target: Histone deacetylase 3 (Homo sapiens, UniProt O15379); experiment: Inhibition of HDAC3 (unknown origin) expressed in HEK293 cells using [3H]acetylated human histone H4 peptide as substrate by scintillation counting
[6] = target: Histone deacetylase 2 (Homo sapiens, UniProt Q92769); experiment: Inhibition of flag-tagged HDAC2 (unknown origin) expressed in SF21 cells using [3H]acetylated human histone H4 peptide as substrate by scintillation counting
[7] = target: CYP2B6 (Homo sapiens, UniProt P20813); experiment: Activity of recombinant human CYP2B6 expressed in Escherichia coli JM109 co-expressing P450 reductase assessed as enzyme-mediated drug metabolism measured as compound remaining after 1 hr by LC-MS analysis; format: ADME; conditions: read-out: Stability
Procedure, shortened: (§1)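 Whole E. coli cells were diluted in PSE buffer (50 mM KH2PO4, 250 mM sucrose, 0.25 mM EDTA, pH 7.4) to 100 mg/ml wet biomass. Each suspension was mixed with DL-isocitrate and substrate stock (5 mg/ml in ACN/DMSO 19:1) in aerated caps. Incubation was at 30°C, 1100 rpm for 0.5 or 1 h. Reactions were stopped with ACN/methanol (1:1) and centrifuged, and the supernatant was analysed by LC-MS.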

[8] = target: T3, CYP3A4 (Homo sapiens, UniProt P08684); experiment: Activity of recombinant human CYP3A4 expressed in supersomes assessed as enzyme-mediated drug metabolism measured as compound remaining at 10 uM after 1 hr by LC-MS analysis; format: ADME; conditions: read-out: Stability
Procedure, shortened: (§2)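 Insect-cell Supersomes coexpressing the rh P450 and rh P450 reductase were incubated with 10 µM substrate in 185 mM HEPES pH 7.5. The mix contained 6.65 mM MgCl2, 0.5 mM NADP, 2.54 mM DL-isocitrate and isocitric dehydrogenase. The reaction was started with the NADPH-regenerating system and run 1 h at 30°C without shaking. It was extracted with 1 volume ACN, centrifuged at 21,000g, and the supernatant analysed by LC-MS.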

[9] = Drug metabolism in Escherichia coli JM109 assessed as compound remaining after 1 hr by LC-MS analysis; format: ADME, organism-based; conditions: read-out: Stability; procedure, shortened: as §1
[10] = target: CYP2C18 (Homo sapiens, UniProt P33260); experiment: Activity of recombinant human CYP2C18 expressed in Escherichia coli JM109 co-expressing P450 reductase assessed as enzyme-mediated drug metabolism measured as compound remaining after 1 hr by LC-MS analysis; format: ADME; conditions: read-out: Stability; procedure, shortened: as §1
[11] = target: CYP1A1 (Homo sapiens, UniProt P04798); experiment: Activity of recombinant human CYP1A1 expressed in Escherichia coli JM109 co-expressing P450 reductase assessed as enzyme-mediated drug metabolism measured as compound remaining after 1 hr by LC-MS analysis; format: ADME; conditions: read-out: Stability; procedure, shortened: as §1
[12] = target: CYP2C8 (Homo sapiens, UniProt P10632); experiment: Activity of recombinant human CYP2C8 expressed in Escherichia coli JM109 co-expressing P450 reductase assessed as enzyme-mediated drug metabolism measured as compound remaining after 1 hr by LC-MS analysis; format: ADME; conditions: read-out: Stability; procedure, shortened: as §1
[13] = target: CYP2A6 (Homo sapiens, UniProt P11509); experiment: Activity of recombinant human CYP2A6 expressed in Escherichia coli JM109 co-expressing P450 reductase assessed as enzyme-mediated drug metabolism measured as compound remaining after 1 hr by LC-MS analysis; format: ADME; conditions: read-out: Stability; procedure, shortened: as §1
[14] = target: CYP3A5 (Homo sapiens, UniProt P20815); experiment: Activity of recombinant human CYP3A5 expressed in Escherichia coli JM109 co-expressing P450 reductase assessed as enzyme-mediated drug metabolism measured as compound remaining after 1 hr by LC-MS analysis; format: ADME; conditions: read-out: Stability; procedure, shortened: as §1
[15] = target: CYP2C19 (Homo sapiens, UniProt P33261); experiment: Activity of recombinant human CYP2C19 expressed in Escherichia coli JM109 co-expressing P450 reductase assessed as enzyme-mediated drug metabolism measured as compound remaining after 1 hr by LC-MS analysis; format: ADME; conditions: read-out: Stability; procedure, shortened: as §1
[16] = target: T3, CYP3A4; experiment: Activity of recombinant human CYP3A4 expressed in Escherichia coli JM109 co-expressing P450 reductase assessed as enzyme-mediated drug metabolism measured as compound remaining after 1 hr by LC-MS analysis in presence of cytochrome b5; format: ADME; conditions: read-out: Stability; procedure, shortened: as §1
[17] = target: CYP2C9 (Homo sapiens, UniProt P11712); experiment: Activity of recombinant human CYP2C9 expressed in Escherichia coli JM109 co-expressing P450 reductase assessed as enzyme-mediated drug metabolism measured as compound remaining after 1 hr by LC-MS analysis; format: ADME; conditions: read-out: Stability; procedure, shortened: as §1
[18] = target: T4, CYP2D6 (Homo sapiens, UniProt P10635); experiment: Activity of recombinant human CYP2D6 expressed in supersomes assessed as enzyme-mediated drug metabolism measured as compound remaining at 10 uM after 1 hr by LC-MS analysis; format: ADME; conditions: read-out: Stability; procedure, shortened: as §2
[19] = target: CYP1A2 (Homo sapiens, UniProt P05177); experiment: Activity of recombinant human CYP1A2 expressed in Escherichia coli JM109 co-expressing P450 reductase assessed as enzyme-mediated drug metabolism measured as compound remaining after 1 hr by LC-MS analysis; format: ADME; conditions: read-out: Stability; procedure, shortened: as §1
[20] = target: T4, CYP2D6; experiment: Activity of recombinant human CYP2D6 expressed in Escherichia coli JM109 co-expressing P450 reductase assessed as enzyme-mediated drug metabolism measured as compound remaining after 1 hr by LC-MS analysis; format: ADME; conditions: read-out: Stability; procedure, shortened: as §1
[21] = target: CYP4A11 (Homo sapiens, UniProt Q02928); experiment: Activity of recombinant human CYP4A11 expressed in Escherichia coli JM109 co-expressing P450 reductase assessed as enzyme-mediated drug metabolism measured as compound remaining after 1 hr by LC-MS analysis; format: ADME; conditions: read-out: Stability; procedure, shortened: as §1
[22] = target: T3, CYP3A4; experiment: Activity of recombinant human CYP3A4 expressed in Escherichia coli JM109 co-expressing P450 reductase assessed as enzyme-mediated drug metabolism measured as compound remaining after 1 hr by LC-MS analysis; format: ADME; conditions: read-out: Stability; procedure, shortened: as §1
[23] = target: CYP2E1 (Homo sapiens, UniProt P05181); experiment: Activity of recombinant human CYP2E1 expressed in Escherichia coli JM109 co-expressing P450 reductase assessed as enzyme-mediated drug metabolism measured as compound remaining after 1 hr by LC-MS analysis; format: ADME; conditions: read-out: Stability; procedure, shortened: as §1
[24] = target: CYP1B1 (Homo sapiens, UniProt Q16678); experiment: Activity of recombinant human CYP1B1 expressed in Escherichia coli JM109 co-expressing P450 reductase assessed as enzyme-mediated drug metabolism measured as compound remaining after 1 hr by LC-MS analysis; format: ADME; conditions: read-out: Stability; procedure, shortened: as §1

T3 sequence (P08684 whole entry): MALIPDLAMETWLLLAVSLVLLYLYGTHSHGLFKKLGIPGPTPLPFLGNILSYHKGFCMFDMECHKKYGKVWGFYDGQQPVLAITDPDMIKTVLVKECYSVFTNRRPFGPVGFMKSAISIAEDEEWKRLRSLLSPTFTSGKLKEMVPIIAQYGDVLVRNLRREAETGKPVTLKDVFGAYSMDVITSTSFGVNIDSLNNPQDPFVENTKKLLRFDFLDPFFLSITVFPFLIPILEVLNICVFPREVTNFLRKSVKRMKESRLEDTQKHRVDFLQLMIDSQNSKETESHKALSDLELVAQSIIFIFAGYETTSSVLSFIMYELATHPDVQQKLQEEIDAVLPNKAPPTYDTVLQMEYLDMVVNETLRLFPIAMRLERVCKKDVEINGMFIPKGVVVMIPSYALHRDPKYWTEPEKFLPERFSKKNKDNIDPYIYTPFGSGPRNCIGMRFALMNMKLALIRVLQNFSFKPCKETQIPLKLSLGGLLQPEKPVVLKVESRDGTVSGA
Sequence of Histone deacetylase 3 (O15379 whole entry): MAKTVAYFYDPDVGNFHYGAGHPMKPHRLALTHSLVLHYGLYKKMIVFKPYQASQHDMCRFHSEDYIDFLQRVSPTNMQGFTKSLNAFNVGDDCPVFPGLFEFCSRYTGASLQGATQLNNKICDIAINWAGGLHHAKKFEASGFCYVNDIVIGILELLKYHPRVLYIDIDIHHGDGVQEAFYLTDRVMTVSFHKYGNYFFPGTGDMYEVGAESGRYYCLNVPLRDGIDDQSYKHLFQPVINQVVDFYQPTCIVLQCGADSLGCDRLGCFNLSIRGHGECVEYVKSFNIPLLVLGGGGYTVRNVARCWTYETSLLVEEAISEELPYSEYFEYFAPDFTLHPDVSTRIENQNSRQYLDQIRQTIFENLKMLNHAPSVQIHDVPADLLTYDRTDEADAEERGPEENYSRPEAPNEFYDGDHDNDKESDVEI
Sequence of Histone deacetylase 4 (P56524 whole entry): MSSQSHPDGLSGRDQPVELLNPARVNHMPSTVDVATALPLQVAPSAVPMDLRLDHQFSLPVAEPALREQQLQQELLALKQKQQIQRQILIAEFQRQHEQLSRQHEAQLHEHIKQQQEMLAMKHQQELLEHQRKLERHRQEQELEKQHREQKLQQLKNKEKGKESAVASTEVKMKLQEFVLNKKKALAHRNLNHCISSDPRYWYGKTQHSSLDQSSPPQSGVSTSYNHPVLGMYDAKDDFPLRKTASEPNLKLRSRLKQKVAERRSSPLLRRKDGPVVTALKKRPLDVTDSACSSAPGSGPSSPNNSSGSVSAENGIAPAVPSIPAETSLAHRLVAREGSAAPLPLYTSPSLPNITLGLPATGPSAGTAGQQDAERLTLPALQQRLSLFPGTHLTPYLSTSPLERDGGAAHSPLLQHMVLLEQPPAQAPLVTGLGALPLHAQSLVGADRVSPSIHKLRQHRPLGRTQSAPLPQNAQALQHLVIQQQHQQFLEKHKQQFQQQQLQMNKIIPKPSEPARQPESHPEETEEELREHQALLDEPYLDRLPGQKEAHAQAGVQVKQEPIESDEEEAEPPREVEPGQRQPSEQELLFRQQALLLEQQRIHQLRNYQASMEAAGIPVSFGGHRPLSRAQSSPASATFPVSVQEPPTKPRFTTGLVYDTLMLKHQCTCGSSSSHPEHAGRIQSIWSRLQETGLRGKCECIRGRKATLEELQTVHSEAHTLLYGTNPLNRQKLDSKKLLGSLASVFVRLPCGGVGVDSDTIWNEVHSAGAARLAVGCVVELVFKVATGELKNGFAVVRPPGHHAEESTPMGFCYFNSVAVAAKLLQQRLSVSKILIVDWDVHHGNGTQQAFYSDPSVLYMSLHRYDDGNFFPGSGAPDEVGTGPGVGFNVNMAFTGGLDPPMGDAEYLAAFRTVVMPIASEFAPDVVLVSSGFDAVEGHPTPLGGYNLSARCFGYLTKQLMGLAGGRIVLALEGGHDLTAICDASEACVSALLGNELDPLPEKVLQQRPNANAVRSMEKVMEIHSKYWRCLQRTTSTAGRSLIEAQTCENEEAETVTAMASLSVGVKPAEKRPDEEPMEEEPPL
Sequence of Histone deacetylase 1 (Q13547 whole entry): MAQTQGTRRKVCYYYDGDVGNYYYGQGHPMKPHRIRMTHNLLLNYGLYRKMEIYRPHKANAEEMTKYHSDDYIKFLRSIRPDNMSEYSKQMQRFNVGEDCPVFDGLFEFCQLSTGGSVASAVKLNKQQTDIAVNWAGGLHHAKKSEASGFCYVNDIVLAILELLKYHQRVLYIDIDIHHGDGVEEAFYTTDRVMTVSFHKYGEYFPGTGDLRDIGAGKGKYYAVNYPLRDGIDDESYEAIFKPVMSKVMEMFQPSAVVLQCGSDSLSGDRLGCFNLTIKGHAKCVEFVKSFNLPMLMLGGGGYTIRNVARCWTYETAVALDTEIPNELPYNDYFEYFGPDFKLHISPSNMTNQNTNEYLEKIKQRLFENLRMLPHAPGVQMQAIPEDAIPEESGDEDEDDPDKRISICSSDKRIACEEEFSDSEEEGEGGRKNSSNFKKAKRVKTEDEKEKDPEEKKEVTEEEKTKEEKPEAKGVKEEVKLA
Sequence of Histone deacetylase 2 (Q92769 whole entry): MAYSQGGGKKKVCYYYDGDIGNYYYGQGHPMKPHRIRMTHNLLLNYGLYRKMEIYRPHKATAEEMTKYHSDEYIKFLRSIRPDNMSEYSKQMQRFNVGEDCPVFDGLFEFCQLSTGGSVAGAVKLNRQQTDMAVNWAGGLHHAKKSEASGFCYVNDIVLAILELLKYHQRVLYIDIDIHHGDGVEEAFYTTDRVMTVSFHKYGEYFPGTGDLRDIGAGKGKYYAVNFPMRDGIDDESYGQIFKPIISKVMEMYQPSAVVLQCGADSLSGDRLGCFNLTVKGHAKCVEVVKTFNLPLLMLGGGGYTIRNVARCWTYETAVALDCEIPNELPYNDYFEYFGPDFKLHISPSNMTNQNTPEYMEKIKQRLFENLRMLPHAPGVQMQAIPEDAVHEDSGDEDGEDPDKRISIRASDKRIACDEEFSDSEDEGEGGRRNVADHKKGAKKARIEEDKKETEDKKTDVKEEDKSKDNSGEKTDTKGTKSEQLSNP
T4 sequence (P10635 whole entry): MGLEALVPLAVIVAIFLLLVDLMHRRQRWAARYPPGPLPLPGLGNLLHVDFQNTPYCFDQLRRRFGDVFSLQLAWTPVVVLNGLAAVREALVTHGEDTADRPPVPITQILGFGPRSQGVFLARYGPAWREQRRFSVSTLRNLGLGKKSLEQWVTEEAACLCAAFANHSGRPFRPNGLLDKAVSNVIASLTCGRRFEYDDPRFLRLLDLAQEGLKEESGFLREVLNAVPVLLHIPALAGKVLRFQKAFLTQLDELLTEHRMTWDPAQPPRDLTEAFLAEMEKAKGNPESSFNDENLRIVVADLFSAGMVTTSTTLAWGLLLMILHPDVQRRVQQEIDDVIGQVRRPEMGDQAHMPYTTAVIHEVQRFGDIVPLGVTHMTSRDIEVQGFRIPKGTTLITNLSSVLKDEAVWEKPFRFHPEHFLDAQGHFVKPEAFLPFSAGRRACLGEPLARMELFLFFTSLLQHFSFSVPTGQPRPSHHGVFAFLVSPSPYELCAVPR
Sequence of CYP1A2 (P05177 whole entry): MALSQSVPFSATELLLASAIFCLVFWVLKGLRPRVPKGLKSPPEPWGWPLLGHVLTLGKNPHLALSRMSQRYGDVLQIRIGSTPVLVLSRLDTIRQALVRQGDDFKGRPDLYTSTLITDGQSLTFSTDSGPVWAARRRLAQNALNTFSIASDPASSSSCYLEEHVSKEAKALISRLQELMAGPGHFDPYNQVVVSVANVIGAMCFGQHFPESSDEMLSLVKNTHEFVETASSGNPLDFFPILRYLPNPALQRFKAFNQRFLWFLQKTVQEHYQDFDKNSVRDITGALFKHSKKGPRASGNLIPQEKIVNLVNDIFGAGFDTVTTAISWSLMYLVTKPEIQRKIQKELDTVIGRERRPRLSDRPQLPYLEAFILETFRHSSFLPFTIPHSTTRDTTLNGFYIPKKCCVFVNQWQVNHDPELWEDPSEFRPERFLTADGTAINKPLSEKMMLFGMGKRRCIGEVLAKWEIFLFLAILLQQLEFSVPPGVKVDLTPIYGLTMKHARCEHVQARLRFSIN
Sequence of CYP3A5 (P20815 whole entry): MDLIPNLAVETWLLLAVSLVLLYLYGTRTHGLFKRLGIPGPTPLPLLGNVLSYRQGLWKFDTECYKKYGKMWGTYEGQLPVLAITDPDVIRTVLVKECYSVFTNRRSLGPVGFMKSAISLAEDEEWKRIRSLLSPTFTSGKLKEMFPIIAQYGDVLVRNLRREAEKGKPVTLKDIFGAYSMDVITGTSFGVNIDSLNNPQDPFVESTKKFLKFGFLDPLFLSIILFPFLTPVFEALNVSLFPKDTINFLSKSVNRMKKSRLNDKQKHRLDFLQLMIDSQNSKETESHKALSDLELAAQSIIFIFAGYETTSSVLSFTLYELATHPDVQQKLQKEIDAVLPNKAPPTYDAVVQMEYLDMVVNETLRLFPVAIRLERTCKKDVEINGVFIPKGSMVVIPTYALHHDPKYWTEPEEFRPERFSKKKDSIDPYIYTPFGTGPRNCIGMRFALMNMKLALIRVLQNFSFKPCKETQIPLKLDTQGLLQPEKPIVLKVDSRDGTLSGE
Sequence of CYP1A1 (P04798 whole entry): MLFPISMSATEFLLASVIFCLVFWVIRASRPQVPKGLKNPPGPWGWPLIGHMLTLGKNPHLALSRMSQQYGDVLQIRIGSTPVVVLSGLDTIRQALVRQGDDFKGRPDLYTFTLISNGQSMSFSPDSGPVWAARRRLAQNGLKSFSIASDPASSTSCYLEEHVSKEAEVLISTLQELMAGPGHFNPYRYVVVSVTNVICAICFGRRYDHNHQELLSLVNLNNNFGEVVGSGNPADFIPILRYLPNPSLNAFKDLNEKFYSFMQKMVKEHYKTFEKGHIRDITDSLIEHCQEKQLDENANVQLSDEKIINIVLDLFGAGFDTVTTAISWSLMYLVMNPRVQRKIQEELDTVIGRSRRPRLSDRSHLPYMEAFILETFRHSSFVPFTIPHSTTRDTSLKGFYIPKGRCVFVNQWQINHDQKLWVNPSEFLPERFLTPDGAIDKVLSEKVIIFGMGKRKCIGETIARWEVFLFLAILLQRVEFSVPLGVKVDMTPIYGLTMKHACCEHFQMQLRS

Row | Structure (SMILES) | IC50 [1] | IC50 [2] | IC50 [3] | IC50 [4] | IC50 [5] | IC50 [6] | further results
1 | C[C@@]12Nc3ccccc3[C@]1(O)CCN2Cc1ccc(/C=C/C(=O)NO)cc1 | 0.23 µM | 0.92 µM | 0.062 µM | 0.14 µM | 0.18 µM | 1.5 µM | –
2 | C[C@@]12Nc3ccccc3[C@]1(O)CCN2Cc1ccc(/C=C/C(N)=O)cc1 | 1 µM | 23 µM | 1.1 µM | 0.97 µM | 0.93 µM | 6 µM | –
3 | Cc1[nH]c2cc(O)ccc2c1CCNCc1ccc(/C=C/C(N)=O)cc1 | 4.6 µM | 6.8 µM | 4.9 µM | 4.6 µM | 3.3 µM | 27 µM | –
4 | Cc1[nH]c2ccccc2c1CCNCc1ccc(/C=C/C(N)=O)cc1 | 18 µM | 22 µM | > 30 µM | 11 µM | 22 µM | 29 µM | –
5 | Cc1[nH]c2ccccc2c1CCNCc1ccc(/C=C/C(=O)NO)cc1 [PANOBINOSTAT] | – | – | – | – | – | – | remaining at 1 h [7]: 62%; remaining at 1 h, 10 µM [8]: 94%; remaining at 1 h [9]: 55%; remaining at 1 h [10]: 56%; remaining at 1 h [11]: 61%; remaining at 1 h [12]: 63%; remaining at 1 h [13]: 81%; remaining at 1 h [14]: 73%; remaining at 1 h [15]: 80%; remaining at 1 h [16]: 45%; remaining at 1 h [17]: 34%; remaining at 1 h, 10 µM [18]: 94%; remaining at 1 h [19]: 72%; remaining at 1 h [20]: 44%; remaining at 1 h [21]: 59%; remaining at 1 h [22]: 37%; remaining at 1 h [23]: 50%; remaining at 1 h [24]: 79%
